Measurements as given in ChEMBL document CHEMBL2413042, “Design, synthesis and evaluation of dialkyl 4-(benzo[d][1,3]dioxol-6-yl)-1,4-dihydro-2,6-dimethyl-1-substituted pyridine-3,5-dicarboxylates as potential anticonvulsants and their molecular properties prediction” (Eur J Med Chem, 2013).
In brackets after ≈: the same amount, converted by molar mass. Activity calls are given as the source filed them. The rule behind the calls is not given here.

Key:
Rattus norvegicus [1] = experiment: Anticonvulsant activity in Wistar albino rat assessed as time of onset of subcutaneous pentylenetetrazole-induced clonic convulsion at 5 mg/kg, ip administered 1 hr prior to pentylenetetrazole challenge measured for 300 secs (reference value: 83 +/- 4 secs); type: functional
Procedure, shortened: (§1)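 Male Wistar albino rats, six per group. Test agents were given orally as suspensions in 0.5% sodium carboxymethylcellulose; the reference was given i.p.; the vehicle group served as control. Pentylenetetrazole 80 mg/kg was given s.c. 1 h later. Onset of clonic convulsions and protection against mortality were recorded, with a 300 sec maximum latency. Mean±SEM; one-way ANOVA with Dunnett's test.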

Rattus norvegicus [2] = experiment: Anticonvulsant activity in Wistar albino rat assessed as protection against subcutaneous pentylenetetrazole-induced mortality at 50 mg/kg, po administered 1 hr prior to pentylenetetrazole challenge measured for 300 secs relative to control; type: functional; procedure, shortened: as §1
Rattus norvegicus [3] = experiment: Anticonvulsant activity in Wistar albino rat assessed as time of onset of subcutaneous pentylenetetrazole-induced clonic convulsion at 50 mg/kg, po administered 1 hr prior to pentylenetetrazole challenge measured for 300 secs (reference value: 83 +/- 4 secs); type: functional
[4] = tested on: Radical scavenging activity; experiment: Antioxidant activity assessed as DPPH free radical scavenging activity under dark condition after 30 mins; type: functional
Procedure, shortened: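 Test compound in ethanol (10, 50, 100, 250, 500 μg/ml solutions) was added to 0.004% DPPH in methanol. The mixture was kept in the dark for 30 min and absorbance was read at 517 nm. Percent radical inhibition was calculated, with ascorbic acid as reference, and IC50 was derived.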

Rattus norvegicus [5] = experiment: Anticonvulsant activity in Wistar albino rat assessed as protection against maximum electric shock-induced hind limb tonic extension at 50 mg/kg, po administered 1 hr followed by maximum electric shock induction relative to control; type: functional, Hindlimb
Procedure, shortened: (§2)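 Male Wistar albino rats, six per group, were given test compound orally as a suspension in 0.5% sodium carboxymethylcellulose. Controls received vehicle; phenytoin 30 mg/kg was given orally. One hour after dosing, 150 mA was applied for 0.2 sec through corneal electrodes. Duration of hind limb tonic extension was recorded. Values are mean±SEM; ANOVA with Dunnett's test vs control.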

Mus musculus = experiment: Antinociceptive activity in Swiss albino mouse assessed as reduction of capsaicin-induced flinching at 10 mg/kg, po administered 1 hr followed by capsaicin challenge; type: functional; set-up: scale not given: the % may be the effect or the level left
Procedure, shortened: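 Male Swiss mice (18-22 g), six per group, were dosed by oral gavage with compound in 0.5% sodium carboxymethylcellulose. One hour later, capsaicin (1 nmol/paw, 20 μl) was injected intraplantar into the right hind paw. Flinches of the injected paw were counted for 5 min. Values are mean±SEM; ANOVA with Dunnett's test vs vehicle control.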

Rattus norvegicus [6] = experiment: Anticonvulsant activity in Wistar albino rat assessed as protection against maximum electric shock-induced hind limb tonic extension administered 1 hr followed by maximum electric shock induction; type: functional, organism-based; conditions: Hindlimb; procedure, shortened: as §2
Rattus norvegicus [7] = experiment: Anticonvulsant activity in Wistar albino rat assessed as protection against maximum electric shock-induced hind limb tonic extension at 30 mg/kg, po administered 1 hr followed by maximum electric shock induction relative to control; type: functional, Hindlimb; procedure, shortened: as §2
Rattus norvegicus [8] = experiment: Anticonvulsant activity in Wistar albino rat assessed as protection against subcutaneous pentylenetetrazole-induced mortality at 25 mg/kg, po administered 1 hr prior to pentylenetetrazole challenge measured for 300 secs relative to control; type: functional; procedure, shortened: as §1
Rattus norvegicus [9] = experiment: Anticonvulsant activity in po dosed Wistar albino rat assessed as inhibition of subcutaneous pentylenetetrazole-induced seizure administered 1 hr prior to pentylenetetrazole challenge measured for 300 secs; type: functional, organism-based
Rattus norvegicus [10] = experiment: Anticonvulsant activity in po dosed Wistar albino rat assessed as protection against maximum electric shock-induced hind limb tonic extension administered 1 hr followed by maximum electric shock induction; type: functional, organism-based; conditions: Hindlimb; procedure, shortened: as §2
Rattus norvegicus [11] = experiment: Anticonvulsant activity in po dosed Wistar albino rat assessed as protection against subcutaneous pentylenetetrazole-induced mortality administered 1 hr prior to pentylenetetrazole challenge measured for 300 secs; type: functional, organism-based
Rattus norvegicus [12] = experiment: Anticonvulsant activity in Wistar albino rat assessed as protection against maximum electric shock-induced hind limb tonic extension at 100 mg/kg, po administered 1 hr followed by maximum electric shock induction relative to control; type: functional, Hindlimb; procedure, shortened: as §2
Rattus norvegicus [13] = experiment: Anticonvulsant activity in Wistar albino rat assessed as protection against maximum electric shock-induced hind limb tonic extension at 25 mg/kg, po administered 1 hr followed by maximum electric shock induction relative to control; type: functional, Hindlimb; procedure, shortened: as §2
Rattus norvegicus [14] = experiment: Anticonvulsant activity in Wistar albino rat assessed as time of onset of subcutaneous pentylenetetrazole-induced clonic convulsion at 100 mg/kg, po administered 1 hr prior to pentylenetetrazole challenge measured for 300 secs (reference value: 83 +/- 3.8 secs); type: functional
Rattus norvegicus [15] = experiment: Anticonvulsant activity in Wistar albino rat assessed as protection against subcutaneous pentylenetetrazole-induced mortality at 100 mg/kg, po administered 1 hr prior to pentylenetetrazole challenge measured for 300 secs relative to control; type: functional; procedure, shortened: as §1
Rattus norvegicus [16] = experiment: Anticonvulsant activity in Wistar albino rat assessed as time of onset of subcutaneous pentylenetetrazole-induced clonic convulsion at 25 mg/kg, po administered 1 hr prior to pentylenetetrazole challenge measured for 300 secs (reference value: 83 +/- 3.8 secs); type: functional
Rattus norvegicus [17] = experiment: Anticonvulsant activity in Wistar albino rat assessed as protection against subcutaneous pentylenetetrazole-induced mortality at 30 mg/kg administered 1 hr prior to pentylenetetrazole challenge measured for 300 secs relative to control; type: functional
Rattus norvegicus [18] = experiment: Anticonvulsant activity in Wistar albino rat assessed as time of onset of subcutaneous pentylenetetrazole-induced clonic convulsion at 30 mg/kg administered 1 hr prior to pentylenetetrazole challenge measured for 300 secs (reference value: 83 +/- 4 secs); type: functional
Rattus norvegicus [19] = experiment: Anticonvulsant activity in Wistar albino rat assessed as protection against maximum electric shock-induced hind limb tonic extension at 30 mg/kg administered 1 hr followed by maximum electric shock induction relative to control; type: functional, Hindlimb
Procedure, shortened: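 Male Wistar albino rats, six per group, dosed orally as a suspension in 0.5% sodium carboxymethylcellulose, with a vehicle control group. One hour later, 150 mA for 0.2 sec was applied through corneal electrodes. Duration of hind limb tonic extension was recorded, and abolition or reduction of extension was scored against control. Mean±SEM; one-way ANOVA with Dunnett's test.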

## CN1C(=O)CN=C(c2ccccc2)c2cc(Cl)ccc21 [DIAZEPAM]
Rattus norvegicus [1]
  Time: 262 s

## CCOC(=O)C1=C(C)N(c2ccccc2[N+](=O)[O-])C(C)=C(C(=O)OCC)C1c1ccc2c(c1)OCO2
Rattus norvegicus [2]
  Activity: 66.6%
Rattus norvegicus [3]
  Time: 293 s
[4]
  IC50: 874 mg/L (≈ 1770 µM)
Rattus norvegicus [5]
  Activity: 60.3%

## CCOC(=O)C1=C(C)NC(C)=C(C(=O)OC)C1c1ccc2c(c1)OCO2 (stereo not given)
Rattus norvegicus [2]
  Activity: 33.3%
Rattus norvegicus [3]
  Time: 233 s
[4]
  IC50: 467 mg/L (≈ 1300 µM)
Rattus norvegicus [5]
  Activity: 28.5%

## CCOC(=O)C1=C(C)N(c2ccc([N+](=O)[O-])cc2)C(C)=C(C(=O)OC)C1c1ccc2c(c1)OCO2 (stereo not given)
Rattus norvegicus [2]
  Activity: 33.3%
Rattus norvegicus [3]
  Time: 225 s
Mus musculus
  Activity: 4%
[4]
  IC50: 854 mg/L (≈ 1780 µM)
Rattus norvegicus [5]
  Activity: 31.7%

## COC(=O)C1=C(C)N(c2ccccc2[N+](=O)[O-])C(C)=C(C(=O)OC)C1c1ccc2c(c1)OCO2
Rattus norvegicus [2]
  Activity: 0%
Rattus norvegicus [3]
  Time: 174 s
[4]
  IC50: 2354 mg/L (≈ 5050 µM)
Rattus norvegicus [5]
  Activity: 33.3%

## CCOC(=O)C1=C(C)N(c2ccccc2[N+](=O)[O-])C(C)=C(C(=O)OC)C1c1ccc2c(c1)OCO2 (stereo not given)
Rattus norvegicus [2]
  Activity: 33.3%
Rattus norvegicus [3]
  Time: 251 s
[4]
  IC50: 933 mg/L (≈ 1940 µM)
Rattus norvegicus [5]
  Activity: 44.5%

## O=C1O[C@H]([C@@H](O)CO)C(O)=C1O [ASCORBIC ACID]
[4]
  IC50: 32 mg/L (≈ 182 µM)

## COC(=O)C1=C(C)N(c2ccc([N+](=O)[O-])cc2)C(C)=C(C(=O)OC)C1c1ccc2c(c1)OCO2
Rattus norvegicus [2]
  Activity: 0%
Rattus norvegicus [3]
  Time: 93 s
[4]
  IC50: 1289 mg/L (≈ 2760 µM)
Rattus norvegicus [5]
  Activity: 7.9%

## COC(=O)C1=C(C)NC(C)=C(C(=O)OC(C)C)C1c1cccc2nonc12 (stereo not given)
Rattus norvegicus [6]
  Activity: Active

## CCOC(=O)C1=C(C)N(c2cccc([N+](=O)[O-])c2)C(C)=C(C(=O)OCC)C1c1ccc2c(c1)OCO2
Rattus norvegicus [2]
  Activity: 33.3%
Rattus norvegicus [3]
  Time: 250 s
[4]
  IC50: 363 mg/L (≈ 734 µM)
Rattus norvegicus [5]
  Activity: 49.2%

## O=C1NC(=O)C(c2ccccc2)(c2ccccc2)N1 [PHENYTOIN]
Rattus norvegicus [7]
  Activity: 69.8%

## CCOC(=O)C1=C(C)N(c2cccc([N+](=O)[O-])c2)C(C)=C(C(=O)OC)C1c1ccc2c(c1)OCO2 (stereo not given)
Rattus norvegicus [2]
  Activity: 0%
Rattus norvegicus [3]
  Time: 136 s
[4]
  IC50: 386 mg/L (≈ 803 µM)
Rattus norvegicus [5]
  Activity: 28.5%

## CCOC(=O)C1=C(C)N(c2ccccc2)C(C)=C(C(=O)OC)C1c1ccc2c(c1)OCO2 (stereo not given)
Rattus norvegicus [2]
  Activity: 0%
Rattus norvegicus [3]
  Time: 221 s
[4]
  IC50: 740 mg/L (≈ 1700 µM)
Rattus norvegicus [5]
  Activity: 41.2%

## COC(=O)C1=C(C)N(c2ccccc2)C(C)=C(C(=O)OC)C1c1ccc2c(c1)OCO2
Rattus norvegicus [2]
  Activity: 0%
Rattus norvegicus [3]
  Time: 200 s
Mus musculus
  Activity: 0%
[4]
  IC50: 542 mg/L (≈ 1290 µM)
Rattus norvegicus [5]
  Activity: 41.2%

## CCOC(=O)C1=C(C)N(c2ccc([N+](=O)[O-])cc2)C(C)=C(C(=O)OCC)C1c1ccc2c(c1)OCO2
Rattus norvegicus [2]
  Activity: 66.6%
Rattus norvegicus [3]
  Time: 237 s
[4]
  IC50: 597 mg/L (≈ 1210 µM)
Rattus norvegicus [5]
  Activity: 46%

## CCOC(=O)C1=C(C)N(c2ccccc2)C(C)=C(C(=O)OCC)C1c1ccc2c(c1)OCO2
Rattus norvegicus [2]
  Activity: 66.6%
Rattus norvegicus [3]
  Time: 275 s
[4]
  IC50: 443 mg/L (≈ 986 µM)
Rattus norvegicus [5]
  Activity: 46%

## COC(=O)C1=C(C)NC(C)=C(C(=O)OC)C1c1ccc2c(c1)OCO2
Rattus norvegicus [2]
  Activity: 0%
Rattus norvegicus [3]
  Time: 200 s
Mus musculus
  Activity: 21%
[4]
  IC50: 604 mg/L (≈ 1750 µM)
Rattus norvegicus [5]
  Activity: 27%

## CCOC(=O)C1=C(C)NC(C)=C(C(=O)OCC)C1c1ccc2c(c1)OCO2
Rattus norvegicus [2]
  Activity: 100%
Rattus norvegicus [3]
  Time: >300 s
Rattus norvegicus [8]
  Activity: 100%
Rattus norvegicus [9]
  inhibition: Dose-dependent effect
Mus musculus
  Activity: 8%
[4]
  IC50: 375 mg/L (≈ 1000 µM)
Rattus norvegicus [10]
  Activity: Dose-dependent effect
Rattus norvegicus [11]
  Activity: Dose-dependent effect
Rattus norvegicus [12]
  Activity: 72%
Rattus norvegicus [13]
  Activity: 41.6%
Rattus norvegicus [14]
  Time: >300 s
Rattus norvegicus [15]
  Activity: 0%
Rattus norvegicus [16]
  Time: 194 s
Rattus norvegicus [5]
  Activity: 59%

## COC(=O)C1=C(C)NC(C)=C(C(=O)OC)C1c1ccccc1[N+](=O)[O-] [NIFEDIPINE]
Rattus norvegicus [17]
  Activity: 33.3%
Rattus norvegicus [18]
  Time: 215 s
Rattus norvegicus [19]
  Activity: 66.6%

## COC(=O)C1=C(C)N(c2cccc([N+](=O)[O-])c2)C(C)=C(C(=O)OC)C1c1ccc2c(c1)OCO2
Rattus norvegicus [2]
  Activity: 0%
Rattus norvegicus [3]
  Time: 138 s
[4]
  IC50: 521 mg/L (≈ 1120 µM)
Rattus norvegicus [5]
  Activity: 11.1%
